# pEC50: −log10 of the molar value. The source made the active and inactive calls. The rule behind the calls is not given here.
# Experiments:
# [1] = target: T1, Toll-like receptor 4 (Mus musculus) (UniProt Q9QUK6); assay: (§1) Agonist activity at TLR4 in C57BL/6J mouse macrophages assessed as stimulation of TNFalpha release after 4 hrs by ELISA
# T1 sequence (whole entry): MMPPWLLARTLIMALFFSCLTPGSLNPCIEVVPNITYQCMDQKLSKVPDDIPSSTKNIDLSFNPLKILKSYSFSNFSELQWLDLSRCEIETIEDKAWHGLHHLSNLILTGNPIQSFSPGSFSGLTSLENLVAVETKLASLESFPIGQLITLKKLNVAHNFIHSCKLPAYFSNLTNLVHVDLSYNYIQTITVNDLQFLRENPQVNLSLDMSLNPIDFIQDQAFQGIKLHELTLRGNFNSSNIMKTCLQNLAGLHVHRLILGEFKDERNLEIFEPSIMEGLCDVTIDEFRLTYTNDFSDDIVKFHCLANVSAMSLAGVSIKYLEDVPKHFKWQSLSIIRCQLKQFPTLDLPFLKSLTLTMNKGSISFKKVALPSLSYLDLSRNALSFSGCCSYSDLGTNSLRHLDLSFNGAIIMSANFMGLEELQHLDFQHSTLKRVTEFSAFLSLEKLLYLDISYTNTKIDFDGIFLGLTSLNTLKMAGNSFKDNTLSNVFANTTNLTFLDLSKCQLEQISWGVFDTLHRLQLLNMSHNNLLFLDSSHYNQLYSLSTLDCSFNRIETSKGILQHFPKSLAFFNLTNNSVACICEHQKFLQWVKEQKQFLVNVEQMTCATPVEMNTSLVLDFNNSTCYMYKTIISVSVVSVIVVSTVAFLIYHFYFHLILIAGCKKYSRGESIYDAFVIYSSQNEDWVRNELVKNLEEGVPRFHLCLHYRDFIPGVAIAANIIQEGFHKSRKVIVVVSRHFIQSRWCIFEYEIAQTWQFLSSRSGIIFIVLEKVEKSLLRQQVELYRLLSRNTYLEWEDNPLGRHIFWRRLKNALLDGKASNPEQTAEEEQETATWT
# How it was run: (§2)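 Peritoneal macrophages from wild-type C57BL/6J mice, collected by PBS lavage and cultured in DMEM/10% FBS at 37 °C, 5% CO2. Seeded at 1 × 10^5 cells/well and treated 4 h with compound in DMSO (0.5% final) beside ultra-pure LPS and DMSO controls. Supernatant TNF-α measured by ELISA; mean of triplicates.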
# Toll-like receptor 4 = target: T2, Toll-like receptor 4 (Mus musculus, UniProt Q9QUK6); assay: as §1; how it was run: as §2
# T2 sequence (Q9QUK6 whole entry): T1 sequence (whole entry)
# Macrophage [2] = assay: Induction of TNFalpha release in C57BL/6J mouse macrophages harboring TLR2 ingd/ingd mutant at 50 uM after 4 hrs by ELISA; assay type: functional, cell-based
# How it was run: (§3)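 Macrophages taken from mice carrying disabling germline mutations or knockouts in TLR or signaling-pathway genes. Exposed to compound at 50 µM; TNF-α released into the medium measured by ELISA. Results representative of two independent experiments; error bars SEM.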
# Macrophage [3] = assay: Induction of TNFalpha release in TLR3 deficient C57BL/6J mouse macrophages at 50 uM after 4 hrs by ELISA; assay type: functional, cell-based; how it was run: as §3
# Mus musculus [4] = species: Mus musculus; assay: Agonist activity at TLR4 lps3/lps3 mutant in C57BL/6J mouse macrophages assessed as stimulated release of TNFalpha after 4 hrs by ELISA; how it was run: as §3
# Macrophage [5] = assay: Induction of TNFalpha release in C57BL/6J mouse macrophages harboring TLR6 int/int mutant at 50 uM after 4 hrs by ELISA; assay type: functional, cell-based; how it was run: as §3
# Macrophage [6] = assay: Induction of TNFalpha release in C57BL/6J mouse macrophages harboring TLR7 rsq1/rsq1 mutant at 50 uM after 4 hrs by ELISA; assay type: functional, cell-based; how it was run: as §3
# Macrophage [7] = assay: Induction of TNFalpha release in C57BL/6J mouse macrophages harboring TLR9 CpG3/CpG3 mutant at 50 uM after 4 hrs by ELISA; assay type: functional, cell-based; how it was run: as §3
# Macrophage [8] = assay: Induction of TNFalpha release in C57BL/6J mouse macrophages harboring CD14 hdl/hdl mutant at 50 uM after 4 hrs by ELISA; assay type: functional, cell-based; how it was run: as §3
# Mus musculus [9] = assay: Adjuvant activity in C57BL/6J mouse assessed as increase in OVA-specific IgG1 levels up to 250 mg/kg, im after 21 days by ELISA; assay type: functional, organism-based
# How it was run: (§4)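 C57BL/6 mice, 4 per group, immunized i.m. with 100 µg ovalbumin (endotoxin <1 EU/mg) plus compound in propylene glycol vehicle, or vehicle alone. OVA-specific IgG subclasses in serum titrated by ELISA at day 21. Mean ± SEM.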
# Mus musculus [10] = assay: Adjuvant activity in C57BL/6J mouse assessed as increase in OVA-specific IgG2a levels at 250 mg/kg, im after 21 days by ELISA; assay type: functional, organism-based; how it was run: as §4
# Mus musculus [11] = assay: Adjuvant activity in C57BL/6J mouse assessed as increase in OVA-specific IgG2b levels at 250 mg/kg, im after 21 days by ELISA; assay type: functional, organism-based; how it was run: as §4
# Mus musculus [12] = assay: Adjuvant activity in C57BL/6J mouse assessed as increase in OVA-specific IgG3 levels at 250 mg/kg, im after 21 days by ELISA; assay type: functional, organism-based; how it was run: as §4
# [13] = target: T1, Toll-like receptor 4 (Mus musculus); assay: Agonist activity at TLR4 receptor in LY96 deficient C57BL/6J mouse macrophages assessed as induction of TNFalpha release at 50 uM after 4 hrs by ELISA; how it was run: as §3
# [14] = target: T1, Toll-like receptor 4 (Mus musculus); assay: Agonist activity at TLR4 receptor in C57BL/6J mouse macrophages harboring MYD88 poc/poc mutant assessed as induction of TNFalpha release at 50 uM after 4 hrs by ELISA; how it was run: as §3
# [15] = target: T1, Toll-like receptor 4 (Mus musculus); assay: Agonist activity at TLR4 receptor in C57BL/6J mouse macrophages harboring Ticam1 Lps2/Lps2 mutant assessed as induction of TNFalpha release at 50 uM after 4 hrs by ELISA; how it was run: as §3
# [16] = target: T1, Toll-like receptor 4 (Mus musculus); assay: Agonist activity at TLR4 receptor in C57BL/6J mouse macrophages harboring Irak4 otiose/otiose mutant assessed as induction of TNFalpha release at 50 uM after 4 hrs by ELISA; how it was run: as §3
# [17] = target: T1, Toll-like receptor 4 (Mus musculus); assay: Agonist activity at TLR4 receptor in C57BL/6J mouse macrophages harboring Ikbkg panr2/Y mutant assessed as induction of TNFalpha release at 50 uM after 4 hrs by ELISA; how it was run: as §3
compound,measurement,setting,value
CC(C)(C)OC(=O)[C@H](CCc1ccccc1)NC(=O)c1ccc(N)c(CCc2ccc(O)cc2)c1,Activity,[1],Dose-dependent effect
same,pEC50,Toll-like receptor 4,4.73
same,Activity,Macrophage [2],Active
same,Activity,Macrophage [3],Active
same,Activity,Mus musculus [4],inactive
same,Activity,Macrophage [5],Active
same,Activity,Macrophage [6],Active
same,Activity,Macrophage [7],Active
same,Activity,Macrophage [8],Active
same,Activity,Mus musculus [9],Dose-dependent effect
same,Activity,Mus musculus [10],Active
same,Activity,Mus musculus [11],Active
same,Activity,Mus musculus [12],Active
same,Activity,[13],inactive
same,Activity,[14],inactive
same,Activity,[15],inactive
same,Activity,[16],inactive
same,Activity,[17],inactive

# — ChEMBL document CHEMBL3817776, “Discovery and Structure-Activity Relationships of the Neoseptins: A New Class of Toll-like Receptor-4 (TLR4) Agonists” (J Med Chem, 2016)
